Published values collected from several papers.
Compare with care: the assays were run in different laboratories.
Observed: enzyme activity
Action: inhibitor
CDK5 with p25: Cyclin-dependent kinase 5, with p25 (CDK5, Homo sapiens, UniProt Q00535)
CDK5 with p35: Cyclin-dependent kinase 5, with p35 (CDK5, Homo sapiens, UniProt Q00535)

| Structure (SMILES) | target | method | concentration | time | remaining activity |
| --- | --- | --- | --- | --- | --- |
| O=C(Nc1cnn(-c2csc(C(=O)NC3COC3)c2)c1)Nc1ccccc1Cl | CDK5 with p25 |  | 5 µM |  | 101% |
| CC(C)(C)c1nc2c(s1)c1nc(N)ncc1c1ccc(NS(=O)(=O)c3c(F)cccc3F)c(F)c12 | CDK5 with p35 | radiometric | 1 µM |  | 77% |
| CC[C@H](C)[C@H](NC(=O)[C@H](CCC(N)=O)NC(=O)[C@H](CC(C)C)NC(=O)[C@H](CCSC)NC(=O)[C@H](CCCCN)NC(=O)[C@H](CO)NC(=O)[C@H](CO)NC(=O)[C@H](CCSC)NC(=O)[C@H](CC(C)C)NC(=O)[C@H](CC(N)=O)NC(=O)[C@@H](NC(=O)[C@@H](NC(=O)[C@H](CO)NC(=O)[C@H](CC(C)C)NC(=O)[C@H](CS)NC(=O)[C@H](CCCNC(=N)N)NC(=O)[C@H](CC(=O)O)NC(=O)[C@H](Cc1c[nH]c2ccccc12)NC(=O)[C@H](Cc1ccccc1)NC(=O)[C@H](C)NC(=O)[C@H](CCC(=O)O)NC(=O)[C@@H](N)CCCCN)C(C)C)[C@@H](C)CC)C(=O)N[C@@H](CC(N)=O)C(=O)N[C@@H](C)C(=O)O | CDK5 with p25 | radiometric | 250 µM | 20 min | 41% |
| CCN(CC)c1ccc(C2=NNC(=O)CC2C)cc1[N+](=O)[O-] (stereo not shown) | CDK5 with p35 |  | 10 µM |  | 109% |
| Cc1sc(C(=O)NC2COC2)cc1-n1cc(NC(=O)Nc2c(F)cccc2Cl)cn1 | CDK5 with p25 |  | 10 µM |  | 97.6% |
| CC(C)(O)[C@H]1CC[C@H](Nc2ccc3ncc(-c4cccc(C(F)(F)F)c4)n3n2)CC1 | CDK5 with p25 |  | 1 µM |  | 92.2% |
| CCCOc1ccc(OC)c(F)c1C(=O)c1ccc(C(=O)N[C@@H]2CNC[C@H]2NC(=O)c2ccc3[nH]ncc3c2)cc1 | CDK5 with p25 |  | 50 nM |  | 114% |
| O=C(Nc1cnn(-c2csc(C(=O)NC3COC3)c2)c1)Nc1c(F)cccc1Cl | CDK5 with p25 |  | 5 µM |  | 88.2% |
| COc1cc(Cl)c(C(=O)N[C@@H](CN[C@H]2CC[C@@H](N)CC2)Cc2ccc(C#N)cc2)cc1-c1ccc(CN[C@H](C)c2ccc(C)cc2)o1 | CDK5 with p35 |  | 1 µM |  | 88% |
| Cc1cnc(NC2CCOCC2)nc1-n1cnc(C(=O)NC(CN)c2cc(F)cc(Cl)c2)c1 (stereo not shown) | CDK5 with p35 | radiometric | 1 µM |  | 4% |
